# High-throughput results from PubChem.
# G6PDH counter: counter-screen for G6PDH assay hits: L. mesenteroides G6PDH inhibition; Purified L. mesenteroides G6PDH, diaphorase/resazurin coupled fluorescence, 45 min; inhibition, % at 5 µM; 200,000 compounds, 0.12% hits; AID 1020
# WT yeast gro inh: growth inhibition of WT yeast, mitochondrial fusion screen. mitochondrial fusion phenotypic screen, WT strain. 190,000 compounds, 2.1% hits. inhibition, % at 10 µM. AID 1362; in the data active means inhibition above about 58%; tested in S. cerevisiae
# Diaph act CS: activates diaphorase or chemically reduces, flagging diaphorase assay artifacts; Diaphorase/resazurin coupled assay, resorufin fluorescence, 16 min; hits give high values; 1 = vehicle wells, 0 = NADH-free wells; 190,000 compounds, 0.005% hits; AID 1229; activation factor at 20 µM;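 active means diaphorase activity raised at least twofold by the compound at 20 µM; inactive means activation factor below 2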
#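 test system = bacterial diaphorase enzyme (C. kluyveri) | quantity = enzyme 0.07 U/mL final | reagent = NADH substrate 0.114 mM plus resazurin dye 0.1 mM, final | incubation = 16 min enzyme reaction, ambient temperature | buffer or medium = HEPES pH 7.4 buffer with MgCl2 and Tween 20 | signal = fluorescence of resorufin, 544 nm excitation, 590 nm emission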
# L major viab: Leishmania major promastigote growth inhibition; Leishmania major promastigotes, resazurin fluorescence viability; inhibition, % at 10 µM; 200,000 compounds, 9% hits;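 further: promastigotes grown with compound for 44 hours at 28 °C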
# Diaphorase inh: counter-screen for diaphorase-based assays: diaphorase inhibitors and chemical oxidizers; diaphorase resazurin-to-resorufin fluorescence, NADH, 16 min; bacterial (C. kluyveri) enzyme, not human; inhibition, % at 20 µM; 190,000 compounds, 0.69% hits; AID 1217;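 active means primary screen inhibition at 20 µM above a set limit, cut at about 50% in these data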;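 further: plate controls were DMSO with full reaction for no effect and wells lacking NADH for full effect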
#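 controls = No-NADH positive control and DMSO neutral control | system = Clostridium kluyveri diaphorase enzyme | timing = reaction incubation of 16 min at room temperature | signal = resorufin fluorescence 544/590 nm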
# * = called active by the depositor; x = no result given. This is a sample that favours compounds with a hit; in the whole collection about 11% have one here. Unless noted, no stated cut-off is given here; in the data, active means inhibition above about 50%; inactive means the rest.
SMILES,G6PDH counter,WT yeast gro inh,Diaph act CS,L major viab,Diaphorase inh
Cc1ccc(C(C)C)c(OCCCN2CC(C)OC(C)C2)c1 (stereo not drawn),26,14,1,97*,5
O=C(/C=C/Sc1ccccc1)c1ccccc1,2,39,1,59*,3
C=CCOc1cccc(/C=C2\C(=O)N(Cc3ccc(C)cc3)C(C)=C2C(=O)OC)c1,-9,11,1,92*,0
CN(Cc1cnn(C)c1)C(=O)c1ccc(OC2CCN(CCc3ccccc3)CC2)cc1,9,-17,0.9,-5,5
CCOCCCn1c(=N)c(C(N)=S)cc2c(=O)n3cccc(C)c3nc21,-34,5,0.9,43,8
O=C(Cn1c(=O)oc2cc(S(=O)(=O)N3CCCC3)ccc21)N1CCc2ccccc2C1,11,-5,0.8,100*,23
CCc1ccc(C2=NN(C(C)=O)C(c3ccco3)C2)cc1 (stereo not drawn),-2,21,1.1,4,-12
NNc1ncnc2scc(-c3ccc(Cl)cc3)c12,8,32,1.1,68*,-7
Cc1nc2ccccc2n1CSc1ccccc1,8,-3,0.8,3,17
CC(C(=O)N1c2ccc(F)cc2CCC1C)N1C(=O)c2ccccc2C1=O (stereo not drawn),31,-1,0.8,-1,18
COc1cc(CNCCc2ccc(F)cc2)ccc1OCc1ccc(Cl)nc1,6,16,1.1,100*,-9
CCOC(=O)/C(C(C)=O)=C1\OC(=O)c2ccccc21,8,-13,0.8,0,20
CCOc1ccccc1N1CCN(C(=O)Nc2cccc(Cl)c2)CC1,0,-20,0.9,15,9
COc1ccc(O)c(C(=O)CC(=O)c2ccccc2C)c1,11,37,1.1,92*,-8
COc1ccc(Nc2ncnc3c2cnn3Cc2ccc(C)cc2)cc1,2,8,0.8,90*,17
O=C(/C=C/c1ccco1)Nc1ccccn1,-1,8,0.9,22,15
CCOc1ccc(-c2nnc(-c3ccncc3)o2)cc1OCC,6,2,1.1,78*,-10
O=C(NC1CCCC1)C(c1ccc(F)cc1)N(Cc1ccc(F)cc1)C(=O)CCl (stereo not drawn),0,-6,0.9,100*,10
Cc1ccc2c(c1)c1c(n2C)-c2[nH]ncc2CC1,8,96,0.7,99*,28
CCCCCC(O)(CCN1CCCCC1)c1ccc(OCC)cc1 (stereo not drawn),-2,6,1.1,27,-8
COc1ccc(Cc2nc(-c3ccc(Br)cc3)no2)cc1,-9,35,0.8,-8,19
C=CCc1c(C)nc(-c2ccccc2)nc1N/N=C/c1ccccc1,0,38,0.8,11,17
COC(=O)c1ccc(CSc2ccc3nnc(-c4cccc(F)c4)n3n2)o1,-20,11,0.9,28,14
CCOc1ccc(NC(=S)N(CCc2c(C)[nH]c3ccccc23)Cc2cccnc2)cc1,9,19,1,100*,-2
CC(C)=CCN1CCN(CCC2=C(C)CCCC2(C)C)CC1CCO (stereo not drawn),7,15,1,80*,4
SMILES,G6PDH counter,WT yeast gro inh,Diaph act CS,L major viab,Diaphorase inh
CCOC(=O)N/N=C\c1ccc(-c2cc(Cl)ccc2Cl)o1,11,10,0.8,6,25
Cc1ccc(Nc2nc(N)nc(CSC(=S)N3CCOCC3)n2)c(C)c1,2,-9,0.8,8,18
N#Cc1c(-c2ccco2)cc(-c2cccnc2)nc1N,11,11,0.5,18,52*
COC(=O)c1cc(=O)n(Cc2cccs2)c(=NCc2cccs2)s1,1,36,0.9,3,10
c1ccc(C(c2nnnn2Cc2ccco2)N2CCN(C3CCCC3)CC2)cc1 (stereo not drawn),4,-17,0.9,24,5
COc1ccc(OC)c(S(=O)(=O)N2c3cc(F)ccc3CCC2C)c1 (stereo not drawn),8,5,0.9,100*,8
CCN(CC)CC#CCC(OC)(c1ccccc1)c1ccccc1,11,28,1,55*,-3
O=C(Nc1nnc(C2=COCCO2)o1)c1ccc(Cc2ccccc2)cc1,15,68*,1,7,-3
COC(=O)c1sc2nc(C)nc(SCC(=O)C(C)(C)C)c2c1C,2,21,0.8,13,22
Clc1ccc2c(NNc3ccccc3Cl)ccnc2c1,6,6,0.9,-3,12
O=C(NNC(=O)c1cc(-c2ccccc2)nc2ccccc12)Nc1cccc(Cl)c1,2,21,0.8,99*,15
COc1cccc(/C=N/NC(=O)c2ccc(=O)n(C)c2)c1OC,22,0,1.1,-6,-6
Cc1cccc2c(C(=O)Nn3cnnc3)cc(-c3ccccc3Cl)nc12,6,-2,1,-6,4
Cc1cccc(NC(=O)CC23CC4CC(C2)CC(n2nnc(C)n2)(C4)C3)c1,23,-9,0.8,55*,16
O=S(=O)(/N=C(/Nc1ccc(F)cc1F)c1ccccc1)c1ccccc1,20,-19,0.9,-3,15
CCOC(=O)Nc1ccc2c(c1)ncn2C1CCCCC1,4,-1,0.8,84*,18
CCOC(=O)C1(Cc2ccccc2C(F)(F)F)CCN(C2CCSC2)CC1 (stereo not drawn),-1,8,0.8,52*,23
CCCC(=O)c1c(NCCO)cc(C)oc1=O,0,14,1.1,8,-8
Cc1nc(N2CCCCC2)c2c(-c3cccs3)csc2n1,14,69*,0.8,13,22
COCCCNC(=O)COc1ccc(Br)cc1Cl,4,-7,1,43,2
c1cc(N2CCCC2)ccc1C(c1nnnn1C1CCCCC1)N1CCOCC1 (stereo not drawn),-7,-8,0.9,88*,14
CC(C)(C)N(Cc1ccccc1)C(=O)c1ccc(Cl)cc1[N+](=O)[O-],0,4,0.9,13,12
Clc1cc(Br)ccc1OCCN1CCOCC1,6,-2,0.8,93*,16
CC1CC(C)CN(CCCSc2ccccc2)C1 (stereo not drawn),15,24,0.8,92*,18
COc1ccc(NC(=S)N2CCCC(c3nc4ccc(C)cc4[nH]3)C2)c(OC)c1 (stereo not drawn),8,4,1.1,100*,-7
Cc1ccc(S(=O)(=O)NNc2ccccc2)c(C)c1,8,-2,1,16,3
COc1ccc(CCNC(=O)CSc2nnc(-c3ccc(F)cc3)c3ccccc23)cc1OC,10,3,0.8,65*,20
